# Screening results deposited in PubChem by The Scripps Research Institute Molecular Screening Center.
# Hits are enriched below; roughly 4.3% of the tested compounds scored in any of these assays.
# OX1R antag-1 = human HCRTR1 antagonism; CHO/OX1R cells, Fluo-8 calcium fluorescence, orexin A; inhibition, % at 5 µM; actives 0.43% (n = 330,000);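 active means inhibition above its plate's threshold, mean inhibition of all tested compounds on the plate plus 3 SD, cut at about 37% in these data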;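 further: 0% = orexin A challenge wells and 100% = SB-334867-A antagonist wells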
# OX1R antag-2 = OX1R (human) antagonism | inhibition, % at 6.6 µM | AID 485270 | actives 1.8% (n = 330,000) | O43613 | OX1R-expressing cells, FRET antagonist read-out; in the data active means inhibition mostly above about 38%, no sharp cut-off; inactive means mostly below about 40%;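 further: 0% = agonist challenge alone and 100% = reference antagonist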
# GalR3 antagonist = human GalR3 antagonism | actives 0.44% (n = 360,000) | inhibition, % at 3 µM | AID 651719 | HEK293 GalR3-CNG cAMP membrane potential fluorescence; galR3 body fused to GalR1 C-terminus | O60755;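 active means inhibition above the screen-wide average plus 3 SD, cut at about 13% in these data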;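 further: forskolin and galanin both at EC90 stimulate the cells; cAMP rise reported by CNG channel membrane potential dye signal; 0% = forskolin plus galanin with DMSO and 100% = forskolin alone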
# Target sequence (O60755 1-299 limits assumed): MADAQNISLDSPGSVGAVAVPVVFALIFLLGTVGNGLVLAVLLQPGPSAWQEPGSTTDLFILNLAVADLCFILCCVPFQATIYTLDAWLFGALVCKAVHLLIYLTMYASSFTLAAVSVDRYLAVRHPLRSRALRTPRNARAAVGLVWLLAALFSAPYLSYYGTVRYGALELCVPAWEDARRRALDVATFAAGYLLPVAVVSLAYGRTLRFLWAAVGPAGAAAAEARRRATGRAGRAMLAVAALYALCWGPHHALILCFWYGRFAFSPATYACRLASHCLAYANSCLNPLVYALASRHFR
# TAAR1 agonist = human TAAR1 agonism; Q96RJ0; CHO RD-HGA16 TAAR1, Fluo-8 calcium fluorescence; vehicle wells 0%, saturating PEA agonist 100%; activation, % at 3 µM; actives 0.99% (n = 360,000);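 active means activation above the mean activation of all test compounds in the run plus 3 SD, cut at about 38% in these data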
#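 Repeats: no replicates (n 1) | Material: CHO-derived RD-HGA16 cells with stable Gα16 and human TAAR1 | Technique: Kinetic Fluo-8 calcium fluorescence | Schedule: 17-24 h seeding, 75 min 37 °C dye, 30 min RT | Evaluation: % activation from peak over basal fluorescence ratio, DMSO-to-PEA scaled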
# CHO parental Ca = counter-screen: ATP calcium response change in parental CHO cells | actives 0.63% (n = 330,000) | inhibition, % at 5.6 µM | parental CHO-K1, ATP-induced calcium, Fluo-8 fluorescence;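 active means inhibition above that plate's mean sample inhibition plus 3 SD, cut at about 26% in these data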;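 further: 0% = ATP-challenged DMSO wells and 100% = DMSO wells without ATP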
#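 Assay system: untransfected parental CHO cell line. Also added: ATP agonist challenge. Dosing: one dose, 5.6 µM nominal. Measured by: Fluo-8 fluorescence. Read-out: % inhibition. Benchmarks: ATP wells versus no-ATP DMSO wells. Repeats: no replicates.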
# TAAR1 antag = antagonists of human TAAR1. Q96RJ0. CHO RD-HGA16 TAAR1, Fluo-8 calcium fluorescence, antagonist. inhibition, % at 3 µM. actives 1.5% (n = 360,000). AID 624466;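 active means inhibition above a per-plate cutoff, the mean inhibition of test compounds on that plate plus 3 SD, cut at about 49% in these data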;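 further: 0% = DMSO plus EC80 beta-PEA response and 100% = DMSO alone without agonist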
#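 Material: RD-HGA16 CHO cells with stable hTAAR1 and Gα16; Dosing: single nominal final test compound concentration of 3 µM; Schedule: seeding 17-24 h prior, 75-min 37 °C, 30-min RT dye loading; Detection: kinetic Fluo-8 calcium fluorescence measurement; Measure: % inhibition from peak post-agonist over basal fluorescence ratio; Benchmarks: vehicle and agonist controls.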
# GalR3 antag conf = confirmation of human galanin receptor 3 antagonists; actives 59% (n = 1,600); inhibition, % at 3 µM; shares compounds with GalR3 antagonist; HEK293 GalR3 CNG cAMP biosensor, membrane potential fluorescence; galR3 fused to GalR1 carboxy tail; challenged with forskolin and galanin at EC90;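 active means inhibition above the primary screen's cutoff, the mean inhibition of all screened compounds plus 3 SD, cut at about 13% in these data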;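 further: 0% = forskolin plus galanin and 100% = forskolin alone with DMSO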
# CNG parental = acts as nonspecific agonist in parental HEK-CNG cells; AID 652268; activation, % at 3 µM; actives 10% (n = 1,600); HEK293-CNG parental cells, cAMP membrane potential fluorescence; normalised: DMSO wells 0%, forskolin wells 100%; shares compounds with GalR3 antagonist; in the data active means activation above about 1.3%
# An asterisk follows results filed as active; . = not tested or not shown.
SMILES,OX1R antag-1,OX1R antag-2,GalR3 antagonist,TAAR1 agonist,CHO parental Ca,TAAR1 antag,GalR3 antag conf,CNG parental
O=C(NCc1ccc(Cl)cc1)c1ccccc1CCc1ccccc1,-19.8,32.5,-2.0,3.8,-17.3,39.3,.,.
Clc1cccc(-c2ccc(/C=N/n3cnnc3)o2)c1,9.1,7.2,-10.8,11.3,-4.2,-3.0,.,.
COC(=O)c1ccc(N2CCN(c3ccccc3)CC2)c(N)c1,-9.2,19.8,-14.2,-0.3,2.7,2.6,.,.
Cc1ccc(-n2ncc3c2CCCC3NC(=O)c2ocnc2C)cc1C (configuration not stated),28.6,39.3,100.8*,1.5,27.2,10.6,113.3*,-0.4
O=C(NC(CC(=O)N1CCN(c2ccccc2O)CC1)c1ccccc1)c1ccccc1Cl (configuration not stated),-17.4,18.4,-7.3,8.6,-23.9,28.0,.,.
Cc1cc(C(=O)CSc2nc3ccccc3[nH]2)c(C)n1CC1CCCO1 (configuration not stated),59.0*,54.4*,109.7*,31.7,85.1*,72.4*,4.8,-0.2
O=C1[C@H]2[C@@H](c3ccccc3)N[C@]3(CCCN(Cc4ccc(F)cc4)C3=O)[C@H]2C(=O)N1Cc1ccccc1,.,.,-6.5,6.1,.,14.5,.,.
CSC(=Cc1ccc(C(=O)c2ccc(C)cc2)n1C)S(C)=O (configuration not stated),.,.,-5.2,3.2,.,4.0,.,.
CCOC(=O)c1sc2ncnc(N3CCN(C(=O)OCC)CC3)c2c1C,-9.5,14.2,14.8*,-3.9,-7.0,-8.9,21.4*,0.5
Cc1ccc(C)c(N2CCN(C(=O)CCc3nc(-c4cccc(F)c4)no3)CC2)c1,-6.8,21.8,-6.3,-1.5,-17.7,10.9,.,.
COc1ccc(/C=N/Nc2nonc2N)cc1,-0.5,8.0,3.2,2.3,-6.6,10.8,.,.
O=C(Nc1ccc(Cc2ccncc2)cc1)c1ccc(S(=O)(=O)N2CCCC2)cc1,.,.,72.7*,22.4,.,56.6*,94.2*,-0.2
CC(C(=O)OCC(=O)N(C)C1(C#N)CCCCC1)N1C(=O)c2ccccc2C1=O (configuration not stated),-24.9,5.2,-5.3,0.9,-8.1,-14.6,.,.
O=C(Cc1ccc(Cl)cc1Cl)OCC(=O)N1CCCCC1,-10.4,9.1,-3.3,4.5,-17.0,15.8,.,.
CCCCCCCCCC(=O)N/N=C(\C)c1cccnc1,-19.7,32.2,13.7*,0.4,-25.3,13.2,0.3,0.4
O=c1c2ccccc2nc(/C=C/c2ccc(Cl)cc2)n1CCO,-42.5,27.6,-8.3,1.8,-17.6,16.0,.,.
CN(C)c1ccc(/C=N/NC(=O)C(=O)/C=C2\NC3(CCCC3)Cc3ccccc32)cc1,-20.2,18.9,-6.9,1.9,-18.9,26.7,.,.
O=C(Nc1ccc(S(=O)(=O)N2CCCC2)cc1)c1ccc(CN2CCc3ccccc3C2)cc1,49.1*,26.9,95.9*,9.0,38.5*,21.1,104.8*,-0.7
O=C(Nc1ccc(Cl)cc1)c1ccc(CN2CCc3ccccc3C2)cc1,-29.1,2.9,107.5*,18.3,-9.0,-4.0,102.2*,-0.5
CCCCN(C(=O)C(C)Oc1ccc(Br)cc1)c1c(N)n(CC(C)C)c(=O)[nH]c1=O (configuration not stated),-16.1,6.5,-0.6,-0.8,-14.9,2.9,.,.
O=C(/C=C/c1ccccc1)NC(NC(=S)Nc1cccc(O)c1)C(Cl)(Cl)Cl (configuration not stated),-13.8,36.7,18.0*,9.2,16.1,-0.5,17.3*,-1.1
CCCn1c(SCc2ccc(Cl)cc2)nc2c1c(=O)[nH]c(=O)n2C,-8.8,18.3,14.2*,9.7,-24.9,12.8,31.8*,1.3*
